A short description of data set [1]: Clearance in rat hepatocytes assessed per 10 million cells. In kind it is ADME, cell-based, Hepatocyte.
Data set [2] in a line: Plasma protein binding in mouse assessed as fraction unbound by equilibrium dialysis based LC-MS/MS method. The data set is classed as ADME, cell-free. An outline of the steps:
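Equilibrium dialysis across a 12–14 kDa cutoff membrane in a Teflon 96-well device. Pooled frozen plasma is adjusted to pH 7.4 and spiked at 1000 nM initial total, against Soerensen buffer pH 7.4. Incubation is 5 h at 37 °C, 5% CO2, with diazepam control in each well. %fu = 100 × buffer/matrix concentration after dialysis; recovery accepted at 80–120%.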
In general terms: In equilibrium dialysis free small molecules cross a membrane that holds back macromolecules.

A further data set relates to mouse P-gp. Briefly: Apparent permeability across apical to basolateral side in pig LLC-PK1 cells expressing mouse P-gp. In kind it is ADME, cell-based, Sus scrofa. In short, it runs like this: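 LLC-PK1 porcine kidney cells transfected with human or mouse P-gp were grown as polarized monolayers on filter membranes. Compound was dosed to the apical side and receiver appearance followed over 3 h at 37 °C. A→B Papp was measured with the P-gp inhibitor zosuquidar present at 1 µM.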

Data set [3] is described as follows: Half-life in Wistar rat at 10 mg/kg, ip […] by LC-MS/MS analysis. In kind it is ADME, organism-based. The following applies: in vivo. An outline of the steps:
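Male Wistar rats, single dose. i.v. in NMP/0.9% NaCl 30:70; p.o. and i.p. in NMP/HPMC/diisooctyl sulfosuccinate 10:90; 3 per i.v./p.o. group, 6 i.p. K2EDTA plasma sampled 0.083–7 h, plus 24 h for i.v./p.o.; brain and CSF at 1, 2, 7 h (i.p. only). LC-MS/MS, noncompartmental analysis.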

Data set [4] can be described thus: Cmax in Wistar rat at 10 mg/kg, ip measured upto 24 hrs by LC-MS/MS analysis. As to conditions: in vivo. In kind it is ADME, organism-based.
A further data set deals with CYP2C9 (Homo sapiens, UniProt P11712). Description: Inhibition of CYP2C9 (unknown origin) at 10 uM relative to control. In kind it is ADME.
CYP2C9, sequence (P11712 whole entry): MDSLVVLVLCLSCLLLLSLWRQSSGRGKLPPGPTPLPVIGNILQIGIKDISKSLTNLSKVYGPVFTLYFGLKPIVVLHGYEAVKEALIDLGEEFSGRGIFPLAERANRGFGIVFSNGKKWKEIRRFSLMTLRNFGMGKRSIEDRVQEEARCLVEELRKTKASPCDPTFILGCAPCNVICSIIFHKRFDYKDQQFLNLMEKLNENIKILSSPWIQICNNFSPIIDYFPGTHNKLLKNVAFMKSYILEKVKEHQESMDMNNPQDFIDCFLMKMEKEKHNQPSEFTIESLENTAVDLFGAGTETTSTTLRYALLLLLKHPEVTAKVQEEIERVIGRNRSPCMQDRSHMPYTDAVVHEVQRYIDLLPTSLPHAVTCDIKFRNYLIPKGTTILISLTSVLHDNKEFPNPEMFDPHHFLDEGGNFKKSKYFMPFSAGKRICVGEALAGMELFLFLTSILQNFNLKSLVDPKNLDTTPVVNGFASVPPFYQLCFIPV
Data set [5] is described as follows: Average drug concentration in mouse plasma at 30 mg/kg, ip measured after 24 hrs. The following applies: in vivo. In kind it is ADME, organism-based. An outline of the steps: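 In a time course, mice were injected i.p. with 30 mg/kg in NaCl/DMSO/Tween 80 (80/10/10). Average plasma levels were determined at the stated time points over 24 h.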
Data set [6] can be described thus: Brain-polar-lipids/water distribution coefficient, LIMBA logD brain of the compound at pH 7.4 incubated for 8 hrs by LIMBA.
For data set [7], the target named is T1, Monoglyceride lipase (Homo sapiens) (UniProt Q99685).
T1 sequence (whole entry): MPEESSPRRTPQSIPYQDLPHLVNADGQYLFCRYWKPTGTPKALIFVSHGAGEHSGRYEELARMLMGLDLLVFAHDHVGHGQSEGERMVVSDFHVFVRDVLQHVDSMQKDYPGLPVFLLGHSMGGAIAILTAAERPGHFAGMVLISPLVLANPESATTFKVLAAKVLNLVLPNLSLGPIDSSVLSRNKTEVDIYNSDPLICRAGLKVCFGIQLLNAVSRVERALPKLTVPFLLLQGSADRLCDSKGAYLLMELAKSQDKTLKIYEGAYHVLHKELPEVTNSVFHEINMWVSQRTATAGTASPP
Description: Binding affinity to human MAGL assessed as dissociation rate constant by SPR analysis. An outline of the steps: (§1)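 Human or rat MAGL was immobilized by amine coupling without ethanolamine quenching. Runs were done at 18 °C in 10 mM HEPES, 150 mM NaCl, 0.05% P20, 50 µM EDTA, pH 7.4, with 1% DMSO. Single-cycle kinetics used five concentrations, top 1 µM in 2-fold steps, at 30 µL/min, giving kon, koff and Kd.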
Background: Surface plasmon resonance follows binding to a sensor surface in real time, without labels.

In data set [8] the target is T2, Monoglyceride lipase (Rattus norvegicus) (UniProt Q8R431).
T2 sequence (whole entry): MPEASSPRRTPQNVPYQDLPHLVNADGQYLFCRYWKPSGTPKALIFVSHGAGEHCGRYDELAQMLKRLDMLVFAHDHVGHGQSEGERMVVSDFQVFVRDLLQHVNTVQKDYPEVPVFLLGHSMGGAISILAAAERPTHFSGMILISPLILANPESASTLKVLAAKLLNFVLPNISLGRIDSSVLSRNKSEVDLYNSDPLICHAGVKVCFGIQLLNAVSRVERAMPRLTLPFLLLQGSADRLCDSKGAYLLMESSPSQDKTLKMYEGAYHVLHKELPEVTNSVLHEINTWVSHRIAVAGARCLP
Briefly: Binding affinity to rat MAGL assessed as dissociation rate constant by SPR analysis. In short, it runs like this:
as §1

The species named for a further data set is Mus musculus. Description: Inhibition of DAGL in mouse brain lysates at 10 uM by ABPP assay. In kind it is subcellular. An outline of the steps:
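Gel-based activity-based protein profiling of hydrolases, with the inhibitor at 10 µM.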

In data set [9] the target is T3, Monoglyceride lipase (Mus musculus) (UniProt O35678).
T3 sequence (whole entry): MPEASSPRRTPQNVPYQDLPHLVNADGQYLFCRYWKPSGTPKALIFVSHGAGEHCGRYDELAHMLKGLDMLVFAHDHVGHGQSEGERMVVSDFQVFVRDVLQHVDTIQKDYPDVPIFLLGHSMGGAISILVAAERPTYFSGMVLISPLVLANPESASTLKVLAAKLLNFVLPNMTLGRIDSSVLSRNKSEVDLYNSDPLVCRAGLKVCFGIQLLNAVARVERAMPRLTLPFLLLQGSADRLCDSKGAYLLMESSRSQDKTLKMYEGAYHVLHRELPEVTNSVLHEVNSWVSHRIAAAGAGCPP
Briefly: In vivo receptor occupancy at MAGL receptor in mouse at 30 mg/kg, ip measured after 16 hrs. The data set is classed as functional, organism-based. In short, it runs like this:
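Mice dosed 30 mg/kg i.p. in NaCl/DMSO/TW80 (80/10/10). Brain proteome was prepared at set time points over 24 h and MAGL occupancy read by activity-based protein profiling.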

The term hepatocyte CLint denotes a measure of how fast metabolising enzymes remove a compound, apart from limits set by blood flow. A lower hepatocyte CLint goes with greater metabolic stability. Broadly, the fraction unbound is free concentration divided by total concentration. Broadly, the Papp A→B is how fast a substance crosses the layer from the apical side. As usually defined, the half-life is how long it takes for the measured level to halve. Low readings indicate fast loss, high ones slow loss. The term Cmax denotes the peak of the concentration-time curve. In general, inhibition refers to the change of the read-out against control, counted positive when it falls.

Calls of active or inactive are those of the source.

`O=C1CO[C@H]2CCN(C(=O)N3CCC(Cc4ccc(C(F)(F)F)cc4)CC3)C[C@H]2N1` [listing 1 of 2 here]: the hepatocyte CLint in data set [1] came to 4 µL/min/10^7 cells. Besides, in data set [2], the fraction unbound came to 0.047. Further, the apparent permeability from apical to basolateral (Papp A→B) with mouse P-gp came to 24.4 ×10⁻⁶ cm/s. This compound also gave a half-life in [3] of 2.7 h. This compound came in with a Cmax in data set [4] of 12200 ng/mL. Besides, the inhibition at 10 µM against CYP2C9 was 3%. For the same compound, the Cave in data set [5] was found to be 100 nM. Besides, in data set [6], the LIMBA logD brain at 8 h stood at 1.8.

For `O=C1CO[C@H]2CCN(C(=O)N3CCC(Cc4ccc(C(F)(F)F)cc4)CC3)C[C@H]2N1` [listing 2 of 2 here], the K in data set [7] is 7.5 10^-3/s; in data set [8] it was 16.8 10^-3/s. For the same compound, the inhibition entry in the data set listed under Mus musculus is “inactive”. The Activity in data set [9] came out at 60%.

(Values after ChEMBL document CHEMBL6127097, “Structure-Guided Discovery of cis-Hexahydro-pyrido-oxazinones as Reversible, Drug-like Monoacylglycerol Lipase Inhibitors” (J Med Chem, 2024).)
